Common to all, as to type: functional
The test system of one assay is Escherichia coli. The assay can be described thus: Anti-bacterial activity was tested against Gram-negative EC-1 bacterium. The gist of the method: (§1)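 Standard microtitration MIC determination (µg/mL) against four representative Gram-negative and Gram-positive bacterial strains.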
Assay [1] concerns Mycolicibacterium fortuitum. The assay can be described thus: Anti-bacterial activity tested against Mycobacterium fortuitum (ATCG 6841).
The test system of assay [2] is Mycolicibacterium smegmatis. As to the kind of experiment: Anti-bacterial activity tested against Mycobacterium smegmatis (ATCG 19420).
Another assay concerns Pseudomonas aeruginosa. As to the kind of experiment: Anti-bacterial activity tested against Gram-negative PA-7 bacterium. Put shortly:
as §1

The next assay relates to Staphylococcus aureus. The assay can be described thus: Anti-bacterial activity was tested against Gram-positive SA-13 bacterium. Put shortly:
as §1

The subject of a further assay is Streptococcus pyogenes. The assay can be described thus: Anti-bacterial activity tested against Gram-positive SP1-1 bacterium. Put shortly:
as §1

In brackets after ≈: the same amount, converted by molar mass. Where only a bound is given, the exact number is not on record here.

The MIC is the lowest concentration found to suppress growth.

Consider `CC1CN(c2cc3c(cc2F)c(=O)c(C(=O)O)cn3C2CC2)CCN1` (stereo not given), for which the minimal inhibitory concentration (MIC) amounted to 0.05 µg/mL (≈ 0.145 µM) in the assay with Escherichia coli; 0.06 µg/mL (≈ 0.174 µM) in assay [1]; 0.25 µg/mL (≈ 0.724 µM) in assay [2]; 0.2 µg/mL (≈ 0.579 µM) in the assay with Pseudomonas aeruginosa; 0.8 µg/mL (≈ 2.32 µM) against Staphylococcus aureus; 0.8 µg/mL (≈ 2.32 µM) with Streptococcus pyogenes.

Regarding `CC(C)N1CCN(c2cc3c(cc2F)c(=O)c(C(=O)O)cn3C2CC2)CC1`, the MIC with Escherichia coli was determined as 0.1 µg/mL (≈ 0.268 µM); in assay [1], 0.25 µg/mL (≈ 0.669 µM); in assay [2], 0.25 µg/mL (≈ 0.669 µM); with Pseudomonas aeruginosa, 1.6 µg/mL (≈ 4.28 µM); against Staphylococcus aureus, 0.2 µg/mL (≈ 0.536 µM); with Streptococcus pyogenes, 0.8 µg/mL (≈ 2.14 µM).

In the case of `CC1CN(c2cc3c(cc2F)c(=O)c(C(=O)O)cn3C(C)C)CC(C)N1` (stereo not given), the minimum inhibitory concentration (MIC) in the assay on Escherichia coli is 1.6 µg/mL (≈ 4.43 µM); in assay [1] it was 0.5 µg/mL (≈ 1.38 µM); in assay [2] it was 2 µg/mL (≈ 5.53 µM); in the assay with Pseudomonas aeruginosa, above 3.1 µg/mL; with Staphylococcus aureus, 3.1 µg/mL (≈ 8.58 µM); in the assay on Streptococcus pyogenes it was above 3.1 µg/mL.

In the case of `CCCCN1CCN(c2cc3c(cc2F)c(=O)c(C(=O)O)cn3-c2ccc(F)cc2F)CC1`, the minimal inhibitory concentration (MIC) with Escherichia coli came out at 0.8 µg/mL (≈ 1.74 µM); in assay [1], 1 µg/mL (≈ 2.18 µM); in assay [2] it was 2 µg/mL (≈ 4.35 µM); with Pseudomonas aeruginosa it was 3.1 µg/mL (≈ 6.75 µM); with Staphylococcus aureus, 0.4 µg/mL (≈ 0.871 µM); with Streptococcus pyogenes, 3.1 µg/mL (≈ 6.75 µM).

On to `CNCC1CCN(c2cc3c(cc2F)c(=O)c(C(=O)O)cn3C2CCC2)C1` (stereo not given), for which the minimal inhibitory concentration (MIC) in the assay on Escherichia coli stood at 0.8 µg/mL (≈ 2.14 µM); in assay [1], 2 µg/mL (≈ 5.36 µM); in assay [2], 4 µg/mL (≈ 10.7 µM); in the assay on Pseudomonas aeruginosa it was 3.1 µg/mL (≈ 8.3 µM); against Staphylococcus aureus, 0.8 µg/mL (≈ 2.14 µM); in the assay on Streptococcus pyogenes it was 1.6 µg/mL (≈ 4.28 µM).

For the compound `CC1CN(c2cc3c(cc2F)c(=O)c(C(=O)O)cn3C(C)(C)C)CC(C)N1` (stereo not given), the minimum inhibitory concentration (MIC) is 0.2 µg/mL (≈ 0.533 µM) in the assay with Escherichia coli; 0.06 µg/mL (≈ 0.16 µM) in assay [1]; 0.06 µg/mL (≈ 0.16 µM) in assay [2]; 1.6 µg/mL (≈ 4.26 µM) against Pseudomonas aeruginosa; 0.4 µg/mL (≈ 1.07 µM) with Staphylococcus aureus; above 3.1 µg/mL in the assay with Streptococcus pyogenes.

For `CCC1CN(c2cc3c(cc2F)c(=O)c(C(=O)O)cn3-c2ccc(F)cc2F)CCN1` (stereo not given), the MIC against Escherichia coli worked out at 0.4 µg/mL (≈ 0.927 µM); in assay [1] it was 0.25 µg/mL (≈ 0.579 µM); in assay [2], 1 µg/mL (≈ 2.32 µM); with Pseudomonas aeruginosa, 3.1 µg/mL (≈ 7.19 µM); with Staphylococcus aureus, 0.4 µg/mL (≈ 0.927 µM); against Streptococcus pyogenes, 0.8 µg/mL (≈ 1.85 µM).

Take `CCN1CCN(c2cc3c(cc2F)c(=O)c(C(=O)O)cn3CC)CC1`: the MIC was determined as 0.1 µg/mL (≈ 0.288 µM) in the assay with Escherichia coli; 0.25 µg/mL (≈ 0.72 µM) in assay [1]; 0.5 µg/mL (≈ 1.44 µM) in assay [2]; 1.6 µg/mL (≈ 4.61 µM) against Pseudomonas aeruginosa; 0.2 µg/mL (≈ 0.576 µM) against Staphylococcus aureus; 3.1 µg/mL (≈ 8.92 µM) against Streptococcus pyogenes.

Regarding `CCn1cc(C(=O)O)c(=O)c2cc(F)c(N3CCC(N)C3)cc21` (stereo not given), the minimum inhibitory concentration (MIC) in the assay on Escherichia coli came to 0.4 µg/mL (≈ 1.25 µM); in assay [1], 1 µg/mL (≈ 3.13 µM); in assay [2] it was 4 µg/mL (≈ 12.5 µM); with Pseudomonas aeruginosa it was 0.8 µg/mL (≈ 2.51 µM); against Staphylococcus aureus it was 1.6 µg/mL (≈ 5.01 µM); in the assay with Streptococcus pyogenes, 0.8 µg/mL (≈ 2.51 µM).

Consider `CC1CN(c2cc3c(cc2F)c(=O)c(C(=O)O)cn3C(C)C)CCN1` (stereo not given), for which the MIC is 0.8 µg/mL (≈ 2.3 µM) against Escherichia coli; 0.5 µg/mL (≈ 1.44 µM) in assay [1]; 2 µg/mL (≈ 5.76 µM) in assay [2]; 3.1 µg/mL (≈ 8.92 µM) against Pseudomonas aeruginosa; 3.1 µg/mL (≈ 8.92 µM) in the assay on Staphylococcus aureus; above 3.1 µg/mL against Streptococcus pyogenes.

Regarding `CC(C)n1cc(C(=O)O)c(=O)c2cc(F)c(N3CCNCC3)cc21`, the MIC was 0.8 µg/mL (≈ 2.4 µM) in the assay with Escherichia coli; 1 µg/mL (≈ 3 µM) in assay [1]; 4 µg/mL (≈ 12 µM) in assay [2]; 1.6 µg/mL (≈ 4.8 µM) in the assay with Pseudomonas aeruginosa; above 3.1 µg/mL with Staphylococcus aureus; above 3.1 µg/mL with Streptococcus pyogenes.

`CC(C)CN1CCN(c2cc3c(cc2F)c(=O)c(C(=O)O)cn3C2CC2)CC1`: the MIC is 0.2 µg/mL (≈ 0.516 µM) in the assay with Escherichia coli; 1 µg/mL (≈ 2.58 µM) in assay [1]; 0.25 µg/mL (≈ 0.645 µM) in assay [2]; 1.6 µg/mL (≈ 4.13 µM) in the assay on Pseudomonas aeruginosa; 0.4 µg/mL (≈ 1.03 µM) in the assay on Staphylococcus aureus; 1.6 µg/mL (≈ 4.13 µM) against Streptococcus pyogenes.

For the compound `CNCC1CCN(c2cc3c(cc2F)c(=O)c(C(=O)O)cn3C2CC2)C1` (stereo not given), the MIC with Escherichia coli worked out at 0.2 µg/mL (≈ 0.556 µM); in assay [1], 0.25 µg/mL (≈ 0.696 µM); in assay [2], 0.5 µg/mL (≈ 1.39 µM); with Pseudomonas aeruginosa, 0.8 µg/mL (≈ 2.23 µM); against Staphylococcus aureus, 0.2 µg/mL (≈ 0.556 µM); with Streptococcus pyogenes, 0.1 µg/mL (≈ 0.278 µM).

With `CCN1CCN(c2cc3c(cc2F)c(=O)c(C(=O)O)cn3-c2ccc(F)cc2F)CC1`, the minimum inhibitory concentration (MIC) came to 0.4 µg/mL (≈ 0.927 µM) against Escherichia coli; 0.5 µg/mL (≈ 1.16 µM) in assay [1]; 1 µg/mL (≈ 2.32 µM) in assay [2]; 1.6 µg/mL (≈ 3.71 µM) against Pseudomonas aeruginosa; 0.2 µg/mL (≈ 0.464 µM) against Staphylococcus aureus; 0.8 µg/mL (≈ 1.85 µM) against Streptococcus pyogenes.

With `CC(C)(C)n1cc(C(=O)O)c(=O)c2cc(F)c(N3CCC(N)C3)cc21` (stereo not given), the MIC came out at 0.2 µg/mL (≈ 0.576 µM) in the assay on Escherichia coli; 0.06 µg/mL (≈ 0.173 µM) in assay [1]; 0.13 µg/mL (≈ 0.374 µM) in assay [2]; 0.4 µg/mL (≈ 1.15 µM) in the assay with Pseudomonas aeruginosa; 0.4 µg/mL (≈ 1.15 µM) against Staphylococcus aureus; 0.4 µg/mL (≈ 1.15 µM) in the assay on Streptococcus pyogenes.

With `CN1CCN(c2cc3c(cc2F)c(=O)c(C(=O)O)cn3C2CC2)CC1`, the minimum inhibitory concentration (MIC) amounted to 0.05 µg/mL (≈ 0.145 µM) in the assay on Escherichia coli; 0.06 µg/mL (≈ 0.174 µM) in assay [1]; 0.25 µg/mL (≈ 0.724 µM) in assay [2]; 0.4 µg/mL (≈ 1.16 µM) in the assay on Pseudomonas aeruginosa; 0.2 µg/mL (≈ 0.579 µM) in the assay with Staphylococcus aureus; 1.6 µg/mL (≈ 4.63 µM) with Streptococcus pyogenes.

On to `O=C(O)c1cn(C2CC2)c2cc(N3CCNCC3)c(F)cc2c1=O` [CIPROFLOXACIN], for which the minimal inhibitory concentration (MIC) in assay [1] was determined as 0.06 µg/mL (≈ 0.181 µM); in assay [2], 0.25 µg/mL (≈ 0.754 µM); against Pseudomonas aeruginosa it was 0.2 µg/mL (≈ 0.604 µM); with Streptococcus pyogenes, 0.4 µg/mL (≈ 1.21 µM).

Source of the values: ChEMBL document CHEMBL1129477, “Structure-activity relationships of the quinolone antibacterials against mycobacteria: effect of structural changes at N-1 and C-7” (J Med Chem, 1996).
